# High-throughput results deposited in PubChem BioAssay by NMMLSC.
# In the library only some 2.3% were active in any assay of this set; here they are far more common.
# MEKK3 PB1 HTS: modulators (inhibitors or enhancers) of MEK5 binding to human MEKK3 PB1 domain. AID 1529. 1.4% of 290,000 active. binding response (% of control), % at 10 µM. Q99759. bead-based flow cytometry, Alexa488-MEK5 binding to MEKK3; actives lie on both sides; 0 = blocked by unlabeled MEK5, 100 = vehicle;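 active means binding response more than 3 SD above or below the average of its plate-row segment, actives on both sides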;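 further: Alexa488 bead fluorescence after subtracting the streptavidin-only scavenger bead signal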
# Target sequence (Q99759 whole entry, looked up, the tested form may be a part): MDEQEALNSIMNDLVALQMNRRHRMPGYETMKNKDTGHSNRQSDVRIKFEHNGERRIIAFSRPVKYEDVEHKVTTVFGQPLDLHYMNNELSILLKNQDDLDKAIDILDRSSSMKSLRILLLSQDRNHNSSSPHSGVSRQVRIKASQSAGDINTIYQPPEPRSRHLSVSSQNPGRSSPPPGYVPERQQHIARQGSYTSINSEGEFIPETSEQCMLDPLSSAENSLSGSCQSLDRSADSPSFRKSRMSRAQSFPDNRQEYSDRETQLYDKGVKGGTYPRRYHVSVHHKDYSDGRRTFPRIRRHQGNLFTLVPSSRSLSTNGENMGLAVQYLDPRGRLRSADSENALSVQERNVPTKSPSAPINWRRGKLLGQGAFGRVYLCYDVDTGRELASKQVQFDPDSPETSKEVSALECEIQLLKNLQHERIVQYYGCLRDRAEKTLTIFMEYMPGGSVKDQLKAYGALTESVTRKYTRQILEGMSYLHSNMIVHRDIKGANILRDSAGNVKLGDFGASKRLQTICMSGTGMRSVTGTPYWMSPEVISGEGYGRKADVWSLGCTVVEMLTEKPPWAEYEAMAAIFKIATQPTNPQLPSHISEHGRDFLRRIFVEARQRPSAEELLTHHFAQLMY
# MEKK2 WT-MEK5: raises or lowers MEK5 binding to wildtype human MEKK2 PB1 domain | AID 1531 | 1.1% of 290,000 active | bead flow cytometry, Alexa488-MEK5 binding to MEKK2 WT; actives lie on both sides | binding response (% of control), % at 10 µM | Q9Y2U5; in the data active means binding response below about 67% or above about 130%
# Arrestin-AP2 inh: human beta-arrestin and AP2 interaction inhibition; FITC-arrestin peptide / GST-AP2 beads, flow cytometry; AP2 beta2 appendage carries R879A mutation; AID 504490; inhibition, % at 10 µM; 0.31% of 340,000 active;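 active means inhibition above a set limit, near 3 SD of compounds lacking own fluorescence, cut at about 54% in these data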
#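 test system = AP2 appendage R879A on GSH beads | buffer or medium = PBS plus Tween 20 (0.05%) and BSA (0.1%) | incubation = 12 min plus 1 h, RT | detection = bead flow cytometry, FITC channel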
# MEKK2mut PB1 HTS: signal of MEK5 binding to mutant human MEKK2 PB1 domain; bead flow cytometry, Alexa488-MEK5 binding to MEKK2 mutant; percent response, % at 10 µM; 0.35% of 290,000 active; in the data active means percent response above about 24%, passing the limit was not always enough
# MEKK2wt confirm: raises or lowers MEK5 binding to wildtype human MEKK2, retest | 2.4% of 5,900 active | binding response (% of control), % at 10 µM | bead flow cytometry, Alexa488-MEK5 binding to MEKK2 WT; actives lie on both sides | shares compounds with MEKK3 PB1 HTS; in the data active means binding response below about 16% or above about 210%; inactive means in between
# MEKK2mut confirm: signal of MEK5 binding to mutant human MEKK2, retest | shares compounds with MEKK3 PB1 HTS | bead flow cytometry, Alexa488-MEK5 binding to MEKK2 mutant | percent response, % at 10 µM | 2% of 5,900 active | AID 1893; in the data active means percent response mostly above about 71%, no sharp cut-off; inactive means mostly below about 38%;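 further: higher means compound restores mutant binding toward wildtype level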
# MEKK3-MEK5 inh: confirmation of inhibitors of MEK5 binding to human MEKK3; bead flow cytometry, Alexa488-MEK5 binding to MEKK3; active compounds read low; binding response (% of control), % at 10 µM; AID 1894; shares compounds with MEKK3 PB1 HTS; 1.8% of 5,900 active;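 active means binding response below 72% of control, or above a set upper limit, though filed actives all read lower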;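 further: lower values mean stronger disruption of MEK5 binding to MEKK3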
# Numbers stand for hits; – = inactive; · = no result shown; + = active, no number; [ ] = dose if it differs, or a comment.
SMILES,MEKK3 PB1 HTS,MEKK2 WT-MEK5,Arrestin-AP2 inh,MEKK2mut PB1 HTS,MEKK2wt confirm,MEKK2mut confirm,MEKK3-MEK5 inh
N#Cc1c(NC(=O)CSc2nc(N)cc(=O)[nH]2)sc2c1CCCC2,1.0[inhibitor],2.0[inhibitor],–,–,–,–,–
COc1ccc(-n2c(N)c(-c3nc4ccccc4n3C)sc2=S)cc1,69[inhibitor],–,–,–,–,–,–
Cc1ccc(NC(=O)c2ccncc2)cc1[N+](=O)[O-],152.0,–,–,–,–,–,–
Cc1ccc(S(=O)(=O)N2CCN(C(=O)c3cc4c(C)nn(-c5ccccc5C)c4s3)CC2)cc1,–,–,–,–,·,·,·
O=C(/C=C/c1ccc(F)cc1)NCCCN1CCN(CCCNC(=O)/C=C/c2ccc(F)cc2)CC1,–,146,–,–,–,–,–
O=c1oc2ccccc2nc1/C=C(O)/C=C/c1ccc(F)cc1,–,–,–,–,·,·,·
O=c1[nH]c2cc3c(cc2cc1CN(CCO)S(=O)(=O)c1ccccc1)OCCO3,130,–,–,–,–,–,–
Nc1nc(NCCCN2CCOCC2)nc(Nc2ccccc2F)c1[N+](=O)[O-],–,–,–,–,·,·,·
Nc1ccc2nc(Cc3ccccc3)[nH]c2c1,41.0[inhibitor],47.0[inhibitor],–,–,–,–,–
Cc1ccc2nc(Cc3ccc(N)cc3)[nH]c2c1,–,–,–,–,·,·,·
CC(=O)c1ccc(OCCOc2ccc(C#N)cc2)cc1,130.0,–,–,–,–,–,–
Cc1cc(C(=O)COC(=O)CNS(=O)(=O)c2ccc3ccccc3c2)c(C)n1-c1ccccc1,164,–,–,–,–,–,–
O=C(CN(c1ccccc1)S(=O)(=O)c1ccc(F)cc1)NCc1cccs1,·,·,–,·,·,·,·
O=S1(=O)c2ccc(Br)cc2N2CCC[C@@H]2CN1Cc1ccccc1,·,·,–,·,·,·,·
O=C(Cc1cccc2ccccc12)Nc1ccc(OC(F)F)c(Cl)c1,–,–,–,–,·,·,·
O=c1c2cc(NC(=S)NCCCN3CCC(Cc4ccccc4)CC3)ccc2nc2n1CCCCC2,–,149,–,–,–,–,–
COCCNC(=S)N1CCCC(CO)C1 (stereo not given),–,–,–,–,·,·,·
O=C(CCOc1ccccc1)Nc1ccnn1C1CCN(Cc2ccc(O)cc2)CC1,–,148,–,–,–,–,–
COCCN(C(=O)C1CCCC1)c1c(N)n(Cc2ccccc2)c(=O)[nH]c1=O,–,–,–,–,·,·,·
Cc1cccc(NC(=O)CSc2nc(C)c(Cc3ccccc3)c(=O)[nH]2)c1,·,·,–,·,·,·,·
Cc1nc2ccccn2c1C(=O)Nc1ccc2c(c1)OCCO2,132.0,–,–,–,–,–,–
CN(C)S(=O)(=O)c1ccc(Cl)c(C(=O)NC2=NCCS2)c1,–,–,–,–,·,·,·
Cc1ccc(C23CC4CC(CC(NC(=O)NCCN(C)C)(C4)C2)C3)cc1,–,156,–,31,–,–,35
CCCCC1=CC2=C(c3ccco3)C(=O)C(C)(OC(=O)c3ccc(OC)cc3)C(=O)C2=CN1C(CO)CO (stereo not given),–,144.0,–,–,–,–,–
Fc1ccc(CSc2nnc3ccc(-c4ccncc4)nn23)cc1,–,–,–,190,–,–,–
SMILES,MEKK3 PB1 HTS,MEKK2 WT-MEK5,Arrestin-AP2 inh,MEKK2mut PB1 HTS,MEKK2wt confirm,MEKK2mut confirm,MEKK3-MEK5 inh
O=C(NC1CCCCC1)C1CC(=O)N(c2cccc([N+](=O)[O-])c2)C1 (stereo not given),–,–,–,–,·,·,·
O=C(Nc1cccc(S(=O)(=O)N2CCCCC2)c1)c1ccccn1,–,–,–,–,·,·,·
CC(C)CCNC(=O)Cc1csc(-c2ccccc2)n1,2.0[inhibitor],3.0[inhibitor],–,–,–,–,–
COc1cc2c(cc1OC)CN(C(=O)c1ccco1)CC2,143.0,–,–,–,–,–,–
CN(c1ccccc1)c1nc(N2CCCC2)nc(-n2ccnc2)n1,–,134,–,–,–,–,–
OC(CN1CCCC1)Cn1ccc2ccccc21 (stereo not given),–,146.0,–,31.0,–,–,–
C/C(=N\Nc1nc2ccccc2[nH]1)c1cc2ccccc2o1,137.0,140.0,–,–,–,–,–
CC(C)(C)NCC(O)c1ccc(O)c(CO)c1 (stereo not given),–,–,·,–,·,·,·
Cc1ccc(/C=C/C(=O)NCCCn2ccnc2)cc1,3.0[inhibitor],5.0[inhibitor],–,–,–,–,–
O=C1c2ccc([N+](=O)[O-])cc2C(=O)N1Cc1cccnc1,–,–,–,25.0,–,–,–
O=C(Nc1cccc(Cl)c1)N1CCN(C/C=C/c2ccccc2)CC1,–,139.0,–,–,–,–,–
CCCN1CNc2c(c(=O)[nH]c(=S)n2CCc2ccc(OC)c(OC)c2)C1,–,–,–,–,·,·,·
CN(c1c[nH]c(=O)[nH]c1=O)C1CCCCC1,69[inhibitor],–,–,–,–,–,–
CN1CCN(CCCN2c3ccccc3Sc3ccc(S(=O)(=O)N(C)C)cc32)CC1,·,·,–,·,·,·,·
CC(C)c1cc(C(=O)Nc2cc(Cl)ccc2O)no1,8.0[inhibitor],13[inhibitor],–,–,–,–,–
COc1cc(/C=C/C(=O)OCC(=O)Nc2ccc(C)c(S(=O)(=O)N3CCCCC3)c2)ccc1O,147,–,–,–,–,–,–
CCOC(=O)c1c(-c2ccc(-c3ccccc3)cc2)csc1NC(=O)CNCCN(C)C,–,286,–,69,238,141,–
O=C([C@@H]1CC=C[C@@H]2CCN(C3CC3)C(=O)[C@@H]21)N1CCN(c2ccccc2)CC1,80[inhibitor],–,–,–,–,–,–
COc1ccc(NC(=O)Cc2ccsc2)cc1S(=O)(=O)N1CCOCC1,·,·,–,·,·,·,·
O=C(CN1C(=O)NC2(CCCCCCC2)C1=O)Nc1cccc(Br)c1,·,·,–,·,·,·,·
O=C1NC(c2ccc(Cl)cc2)=COc2ccccc21,143.0,–,–,–,–,–,–
COCC(=O)OCC(=O)Nc1ccc(Cl)cc1[N+](=O)[O-],32.0[inhibitor],44.0[inhibitor],–,–,–,–,–
COc1ccc(S(=O)(=O)NCCc2nnc3ccc(SCC(=O)Nc4nc(C)cs4)nn23)cc1,–,–,–,–,·,·,·
